{"source": "ChEMBL document CHEMBL1629704", "about": "“Inhibition of dengue virus by an ester prodrug of an adenosine analog” (Antimicrob Agents Chemother, 2010)", "key": {"[1]": {"test_system": "dengue virus type 2", "test": "Antiviral activity against Dengue virus 2 MY10340 infected in human A549 cells by CFI assay", "format": "functional, organism-based", "summary_of_the_method": "(§1)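 CFI assay: A549 cells seeded 2 × 10^4/well, infected next day (MOI 0.3 for DENV-2) with compound-virus mixture for 1 h, then refed with compound-containing medium. On day 2 cells were methanol-fixed at 4°C and intracellular E protein detected by ELISA (4G2 primary, HRP anti-mouse secondary). EC50 is the average of two independent experiments.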"}, "[2]": {"test_system": "dengue virus type 4", "test": "Antiviral activity against Dengue virus 4 MY22713 infected in human A549 cells by CFI assay", "format": "functional, organism-based", "summary_of_the_method": "as §1"}, "[3]": {"test_system": "dengue virus type 2", "test": "Antiviral activity against Dengue virus 2 NGC infected in human A549 cells by CFI assay", "format": "functional, organism-based", "summary_of_the_method": "as §1"}, "[4]": {"test_system": "dengue virus type 2", "test": "Antiviral activity against Dengue virus 2 NGC infected in human PBMC cells by plaque assay", "format": "functional, organism-based"}, "[5]": {"test_system": "dengue virus type 3", "test": "Antiviral activity against Dengue virus 3 MY22366 infected in human A549 cells by CFI assay", "format": "functional, organism-based", "summary_of_the_method": "as §1"}, "[6]": {"test_system": "dengue virus type 1", "test": "Antiviral activity against Dengue virus 1 MY10245 infected in human A549 cells by CFI assay", "format": "functional, organism-based", "summary_of_the_method": "as §1"}, "[7]": {"test_system": "dengue virus type 2", "test": "Antiviral activity against Dengue virus 2 TSV01 infected in AG129 mouse assessed as reduced viremia by 25 mg/kg, po BID for 3 days measured on day 4 by plaque assay", "format": "functional", "summary_of_the_method": "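AG129 mice (lacking IFN-α/β and IFN-γ receptors) were inoculated i.p. with 2 × 10^6 PFU DENV-2 in 0.4 ml. Immediately afterwards, 0.2 ml compound in ethanol-PEG-D5W (10:30:60) was given by oral gavage twice daily for 3 days. Day-4 blood viremia was measured by plaque assay; 6 or 8 mice per group.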"}}}
{"smiles": "C#C[C@@]1(O)[C@H](O)[C@@H](CO)O[C@H]1n1ccc2c(N)ncnc21", "values": [{"measurement": "EC50", "setting": "[1]", "result": 1120, "unit": "nM"}, {"measurement": "EC50", "setting": "[2]", "result": 700, "unit": "nM"}, {"measurement": "EC50", "setting": "[3]", "result": 1640, "unit": "nM"}, {"measurement": "EC50", "setting": "[4]", "result": 580, "unit": "nM"}, {"measurement": "EC50", "setting": "[5]", "result": 460, "unit": "nM"}, {"measurement": "EC50", "setting": "[6]", "result": 2610, "unit": "nM"}, {"measurement": "fold change (FC)", "setting": "[7]", "result": 10}]}
